UCH37 inh – blocks the human deubiquitinase UCH37; inhibition, % (concentration not given with the values); purified proteasome/UCH37, Ub-AMC cleavage fluorescence; actives 0.33% (n = 330,000);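 active = mean inhibition over replicate wells above about 20%, limit read from the data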;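 note: 0% = compound-free wells with enzyme and 100% = wells lacking proteasome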
Target sequence (Q9Y5K5 whole entry, looked up): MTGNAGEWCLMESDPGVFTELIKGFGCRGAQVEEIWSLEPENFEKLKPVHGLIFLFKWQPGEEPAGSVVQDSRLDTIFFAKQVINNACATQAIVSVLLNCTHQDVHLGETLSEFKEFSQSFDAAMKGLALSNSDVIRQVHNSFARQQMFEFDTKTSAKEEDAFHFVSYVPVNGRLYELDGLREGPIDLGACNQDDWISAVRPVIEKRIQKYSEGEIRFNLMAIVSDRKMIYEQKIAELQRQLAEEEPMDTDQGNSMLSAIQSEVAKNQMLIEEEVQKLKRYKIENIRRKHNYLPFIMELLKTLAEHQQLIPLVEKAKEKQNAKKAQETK
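Assay system: Proteasome-bound UCH37. Buffer or medium: pH 7.4 Tris-HCl (50 mM) with ovalbumin, ATP-MgCl2, DTT. Incubation: 30 min preincubation with enzyme, 25 min cleavage at room temperature. Measured by: fluorescence, ex 355 nm, em 460 nm. Read-out basis: percent inhibition. Control set: wells without proteasome as full block, compound-free enzyme plus substrate as uninhibited.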
CTSL1 counter – cathepsin L1 inhibition, PFM18AAP counter-screen. inhibition, % at 5.96 µM. recombinant F. hepatica cathepsin L1, Z-Leu-Arg-MCA fluorescence. actives 0.49% (n = 300,000);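 active = inhibition above the mean of all tested compounds plus 3 SD, set per screening campaign, cut at about 17% in these data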;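 note: 0% = plate median of test compound wells and 100% = 1 µM Z-Phe-Ala-diazomethylketone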
CHOP UPR activ – activators of apoptotic arm of unfolded protein response (CHOP). CHO-CHOP luciferase reporter, UPR activation, luminescence; percent of tunicamycin response over DMSO baseline. activation, % at 10 µM. actives 0.34% (n = 330,000). AID 449763;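 active = at 10 µM dose, activation of 40% or more, normalized to positive control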;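 note: 100% = tunicamycin at 10 µg/mL and 0% = DMSO alone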
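Evaluation: % reporter activation, DMSO baseline versus tunicamycin full activation; System: CHO-CHOP luciferase reporter cell line; Input: 500 cells/well; Incubation: 6 h compound treatment, 37 °C; Measured by: Steady-Glo luciferase luminescence; Dosing: one dose, 10 µM in 0.5% DMSO; Buffer or medium: F12 medium, 10% FBS; Benchmarks: positive tunicamycin 10 µg/mL, negative DMSO alone.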
CHOP inhibitor – inhibitors of CHOP induction in ER stress response; CHO-K1 CHOP-promoter luciferase, tunicamycin-induced, 15-18 h; inhibition, % at 10 µM; actives 3.8% (n = 220,000); AID 2732;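 active = compounds that reduced the stress-induced luciferase reporter signal by more than about 70% of percent inhibition, limit read from the data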;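 note: 0% = tunicamycin plus vehicle and 100% = wells without tunicamycin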
XBP1 UPR activ – activators of adaptive arm of unfolded protein response (XBP1); CHO-XBP1 luciferase reporter, IRE1-XBP1 UPR activation, luminescence; percent of tunicamycin response, DMSO as zero; activation, % at 20 µM; actives 0.33% (n = 330,000);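 active = versus positive control, 20 µM dose yields 30% or more activation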;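 note: 100% = tunicamycin at 10 µg/mL and 0% = DMSO only wells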
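Signal: luciferase luminescence; Assay system: CHO-XBP1 luciferase reporter cells; Amount: one thousand reporter cells per well; Dosing: 20 µM single concentration, DMSO 1%; Benchmarks: high control tunicamycin 10 µg/mL final, low control DMSO vehicle only; Schedule: 6 h compound exposure at 37 °C, 5% CO2; Evaluation: percent activation relative to tunicamycin reference.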
CHOP confirm – confirmation of CHOP induction inhibitors | shares compounds with CHOP inhibitor | CHO-CHOP promoter luciferase reporter, tunicamycin-induced, luminescence | inhibition, % at 10 µM | actives 45% (n = 2,100);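 active = mean of three repeat readings of reporter signal inhibition above a set limit, cut at about 70% in these data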;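 note: 0% = tunicamycin plus vehicle and 100% = wells lacking tunicamycin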
UPR CHOP confirm – confirmation of apoptotic unfolded protein response (CHOP) activators | shares compounds with CHOP UPR activ | CHO-CHOP cells, CHOP-luciferase reporter luminescence; percent of tunicamycin response, DMSO as zero | activation, % at 10 µM | actives 64% (n = 1,000); in the data active = activation above about 33%;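 note: 0% = DMSO wells and 100% = tunicamycin 10 µg/mL wells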
* hit, by the source's call; nt = no result given. This is one part of a sample in which hits are shown more often than they occur.

SMILES	UCH37 inh	CTSL1 counter	CHOP UPR activ	CHOP inhibitor	XBP1 UPR activ	CHOP confirm	UPR CHOP confirm
Cn1nc([N+](=O)[O-])c(C(C#N)c2ccccn2)c(Cl)c1=O (stereo unspecified)	-7	8	73*	103*	-4	49	49*
COc1ccc(Nc2nc(N)c([N+](=O)[O-])c(NCc3ccccc3)n2)cc1	7	3	3	15	8	nt	nt
CC(=O)NCc1ccc(C(=O)CCl)s1	7	13	64*	108*	-9	107*	-5
COc1ccc(CNC[C@@H](CCCCN(C)Cc2ccc(OC)cc2)N2C[C@H](c3ccccc3)N(CCc3ccc(Cl)c(Cl)c3)C(=O)C2=O)cc1	5	-2	134*	105*	13	-131	147*
CCCCc1n[nH]c2c1C(=NO)CC(C)(C)C2	1	nt	nt	nt	nt	nt	nt
Cc1cc(C)c(C(CC(=O)c2cccs2)C(C#N)C#N)c(C)c1 (stereo unspecified)	5	3	47*	103*	-1	58	95*
Cc1ccc(S(=O)(=O)N2CCC(C(=O)NN=Cc3cccn3C)CC2)cc1	3	nt	nt	nt	nt	nt	nt
CC(C)(C)C1=CC(=O)C(=O)C(C(C)(C)C)=C1	1	6	144*	104*	0	-178	326*
CS(=O)(=O)c1nc(-c2ccc(Br)cc2)cc(-c2ccccc2)c1C#N	-5	-3	279*	108*	11	-30	130*
O=[N+]([O-])c1cc(-c2ncccn2)c([N+](=O)[O-])s1	8	6	73*	109*	-5	-112	164*
Oc1oc(-c2ccccc2Br)nc1C=Nc1ccccn1	8	nt	nt	nt	nt	nt	nt
CN(C)CC(C(=O)c1ccccc1)c1ccccc1 (stereo unspecified)	-3	-2	159*	nt	-3	42	41*
COC(=O)c1ccccc1-c1ccc(C=NNC(=O)c2cc3ccccc3o2)o1	-83	nt	nt	nt	nt	nt	nt
COc1ccc(CCn2c(N)c(C(=O)NCc3ccco3)c3nc4ccccc4nc32)cc1	-283	-2	2	15	-1	nt	nt
Cc1ccc2nc(NC(=O)C3CCCN(S(=O)(=O)c4cccc5nonc45)C3)sc2c1 (stereo unspecified)	nt	-3	4	36	0	nt	nt
COc1ccc(C=NNC(=S)SC)cc1OC	6	nt	nt	nt	nt	nt	nt
O=C(CN1CCN(S(=O)(=O)c2ccc(Br)cc2)CC1)c1ccc(O)c(O)c1	5	10	61*	nt	30	nt	7
O=C1COc2ccc(C(=O)CCl)cc2N1	nt	10	148*	101*	-6	18	-7
CCOc1cc(/C=C2/C(=O)ON=C2C)ccc1OCc1ccccc1	1	-3	58*	105*	3	-16	5
O=[N+]([O-])c1c(NCCCO)cc(SCc2ccco2)c2nonc12	14	-1	0	19	-1	nt	nt
O=C1Nc2ccccc2/C1=C\C(=O)c1ccccc1	3	1	98*	nt	13	nt	237*
Cc1nn(-c2ccc(F)cc2)c(Cl)c1C=NNC(=O)c1cccc(S(=O)(=O)N2CCCC2)c1	5	nt	nt	nt	nt	nt	nt
FC(F)(F)c1nnc(-c2ccccc2)nc1Sc1ccc(Cl)cc1	5	0	84*	114*	-6	119*	-1
COC(=O)C1=C(C)NC(C)=C(C(=O)OC)C1c1ccc2ccccc2n1	0	2	1	-5	-2	nt	nt
CC1(C)CN(c2ccc(F)cc2)C1=O	1	1	0	11	0	nt	nt
SMILES	UCH37 inh	CTSL1 counter	CHOP UPR activ	CHOP inhibitor	XBP1 UPR activ	CHOP confirm	UPR CHOP confirm
CCOc1cc(/C=C2/C(=O)ON=C2C)ccc1OCc1ccccc1F	4	-1	112*	99*	16	112*	68*
CC(=O)OCCNc1cc(SCc2ccco2)c2nonc2c1[N+](=O)[O-]	11	-3	nt	27	nt	nt	nt
Clc1nc2c(-c3ccccc3)nnn2c2ccccc12	nt	2	60*	101*	0	-80	32
CCOC(=O)CCS(=O)(=O)c1nc(-c2ccccc2)cc(C(F)(F)F)n1	nt	-1	73*	nt	-11	136*	-9
COc1ccc(-c2cc(C(F)(F)F)nc(S(C)(=O)=O)n2)cc1	-16	2	43*	106*	2	-139	9
COc1cccc(-c2nc(CS(=O)CC(=O)NCc3ccccc3)c(C)o2)c1 (stereo unspecified)	5	5	69*	4	-2	nt	0
COc1cc(C=NNC(=O)c2ccncc2)ccc1OC(=O)c1ccco1	5	nt	nt	nt	nt	nt	nt
CC(C)(C)c1cnnn1-c1ccc(C(=O)CCl)cc1	4	2	56*	111*	-5	-67	-11
CCCc1cc(-c2n[nH]c(=S)n2CC)cs1	0	2	0	38	-1	nt	nt
Cc1cc(C(=O)CCl)c(C)n1-c1cccc(S(=O)(=O)N2CCOCC2)c1	8	7	207*	103*	-5	76*	64*
O=C(O)c1cc2c(N3CCC(Cc4ccccc4)CC3)ncnc2s1	4	6	0	-3	0	nt	nt
CC(C)N=c1scc(-c2ccco2)n1/N=C/c1ccc(O)c(O)c1	nt	3	159*	100*	20	-17	127*
CC[C@@H](C)[C@H](NC(=O)OC(C)(C)C)c1nnc(S(=O)(=O)Cc2cc(C)ccc2C)o1	-1	76*	225*	115*	-16	123*	100*
Nc1nnnn1/N=C/C(Br)=C/c1ccccc1	nt	-2	109*	nt	-3	90*	64*
Cc1nc([N+](=O)[O-])c(Br)n1CC(=O)c1ccc2ccccc2c1	1	-2	144*	103*	2	-130	104*
Nc1cccc(Oc2cnccn2)c1	0	-4	6	nt	-2	nt	nt
O=C(NN=Cc1ccccc1Cl)c1cccc(F)c1	3	nt	nt	nt	nt	nt	nt
CCOc1ccccc1-c1nc(-c2ccc(NC(=O)Cc3ccccc3OC)cc2)no1	1	0	2	32	0	nt	nt
Cc1ccc(C(=O)/C=C/NNC(=O)c2ccccc2)cc1	4	nt	nt	nt	nt	nt	nt
NC(=NOC(=O)CC1CCCCC1)c1cccc([N+](=O)[O-])c1	1	nt	nt	nt	nt	nt	nt
Cc1cc(=O)[nH]c(NN=Cc2sccc2C)n1	10	nt	nt	nt	nt	nt	nt
N#C/C(=C\c1ccc(Cl)cc1)c1nc(-c2ccco2)cs1	3	-3	3	-14	0	nt	nt
FC(F)(F)c1nnc(-c2ccccc2)nc1Sc1ccccc1	4	1	201*	109*	22	-155	59*
O=C(NN=Cc1cn(-c2cccs2)nc1-c1ccccc1)c1ccccc1Br	3	nt	nt	nt	nt	nt	nt
COc1ccc(OC)c(C=NNC(=O)CNC(=O)c2ccc(S(=O)(=O)N3CCCC3)cc2)c1	-71	nt	nt	nt	nt	nt	nt
O=C(COC(=O)/C=C/c1ccc2c(c1)OCO2)NC1CC1	-51	-5	-1	33	-1	nt	nt

High-throughput results from PubChem.
